Active and inactive are the calls of the source. The calls are words filed in the database; no cut-off is given here.
Legend:
[1] = tested on: Leishmania donovani; assay: Antileishmanial activity against Leishmania donovani MHOM/IN/80/Dd8 promastigotes infected in ip dosed BALB/c mouse assessed as reduction in parasite load in liver administered once daily for 5 days measured 7 days post dose by giemsa staining-based assay; assay type: functional, organism-based
Outline: (§1)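 Hamster-passaged strain was transformed to promastigotes. Stationary-phase cells (2 × 10^7 in 0.2 mL PBS) were injected into the tail vein of BALB/c mice. From day 15 post-infection, mice received compound ip in 8% DMSO in PBS for 5 consecutive days, 5 mice per group. Mice were killed day 7 post-treatment. Liver and spleen burden was read from Giemsa-stained stamp smears as LDU.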

[2] = tested on: Leishmania donovani; assay: Antileishmanial activity against Leishmania donovani MHOM/IN/80/Dd8 amastigotes harboring luciferase reporter gene infected in mouse J774 cells at 100 uM by Giemsa staining-based microscopic assay; assay type: functional, organism-based
Outline: (§2)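 Infection of J774 macrophages with L. donovani Dd8 promastigotes at a 1:8 cell:parasite ratio. Compounds were diluted 2-fold in RPMI over 3.125–100 μM final and applied for 48 h. Amastigote inhibition was read by luciferase (RLU) or by Giemsa count of amastigotes per 100 macrophages. IC50 was from dose–response; n = 3 independent experiments done in replicate.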

[3] = tested on: Leishmania donovani; assay: Antileishmanial activity against Leishmania donovani MHOM/IN/80/Dd8 promastigotes harboring luciferase reporter gene at 100 uM after 48 hrs by MTT assay; assay type: functional, organism-based
Outline: (§3)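 Luciferase-expressing L. donovani Dd8 promastigotes were grown at 24 °C in M199 with 10% heat-inactivated FBS and G418 20 μg/mL. They were exposed to a range of concentrations for 48 h, and viability was read by MTT absorbance as percent of untreated control. IC50 was from dose–response; n = 3 independent experiments done in replicate.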

[4] = tested on: Leishmania donovani; assay: Antileishmanial activity against Leishmania donovani MHOM/IN/80/Dd8 promastigotes harboring luciferase reporter gene at 100 uM after 48 hrs by Steady-Glo luminescence assay; assay type: functional, organism-based
Outline: (§4)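 Luciferase-expressing L. donovani Dd8 promastigotes were grown at 24 °C in M199 with 10% heat-inactivated FBS and G418 20 μg/mL. They were treated at varied concentrations for 24 and 48 h, and inhibition was read as relative luminescence units versus untreated control. IC50 was from dose–response; screening values are mean ± SD of at least three experiments in duplicate.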

[5] = tested on: Leishmania donovani; assay: Antileishmanial activity against Leishmania donovani MHOM/IN/80/Dd8 promastigotes harboring luciferase reporter gene at 50 uM after 48 hrs by Steady-Glo luminescence assay relative to control; assay type: functional; conditions: MHOM/IN/80/Dd8, 48 h; outline: as §4
[6] = tested on: Leishmania donovani; assay: Antileishmanial activity against Leishmania donovani MHOM/IN/80/Dd8 promastigotes harboring luciferase reporter gene at 25 uM after 48 hrs by Steady-Glo luminescence assay relative to control; assay type: functional; conditions: MHOM/IN/80/Dd8, 48 h; outline: as §4
[7] = tested on: Leishmania donovani; assay: Antileishmanial activity against Leishmania donovani MHOM/IN/80/Dd8 amastigotes harboring luciferase reporter gene infected in mouse J774 cells at 50 uM after 48 hrs by Steady-Glo luminescence assay relative to control; assay type: functional; conditions: MHOM/IN/80/Dd8, J774, 48 h; outline: as §2
[8] = tested on: Leishmania donovani; assay: Antileishmanial activity against Leishmania donovani MHOM/IN/80/Dd8 amastigotes harboring luciferase reporter gene infected in mouse J774 cells at 25 uM after 48 hrs by Steady-Glo luminescence assay relative to control; assay type: functional; conditions: MHOM/IN/80/Dd8, J774, 48 h; outline: as §2
[9] = tested on: Leishmania donovani; assay: Antileishmanial activity against Leishmania donovani MHOM/IN/80/Dd8 amastigotes harboring luciferase reporter gene infected in mouse J774 cells after 48 hrs by Steady-Glo luminescence assay; assay type: functional, organism-based; conditions: for IC50: MHOM/IN/80/Dd8, J774, 48 h; outline: as §2
[10] = tested on: Leishmania donovani; assay: Antileishmanial activity against Leishmania donovani MHOM/IN/80/Dd8 amastigotes harboring luciferase reporter gene infected in mouse J774 cells after 48 hrs by Giemsa staining-based microscopic assay; assay type: functional, organism-based; conditions: for IC50: MHOM/IN/80/Dd8, J774, 48 h; outline: as §2
[11] = tested on: Leishmania donovani; assay: Antileishmanial activity against Leishmania donovani MHOM/IN/80/Dd8 amastigotes harboring luciferase reporter gene infected in mouse J774 cells by Giemsa staining-based microscopic assay; assay type: functional, organism-based; conditions: TDE = time-dependent effect; outline: as §2
[12] = tested on: Leishmania donovani; assay: Antileishmanial activity against Leishmania donovani MHOM/IN/80/Dd8 promastigotes harboring luciferase reporter gene after 48 hrs by MTT assay relative to control; assay type: functional; outline: as §3
[13] = tested on: Leishmania donovani; assay: Antileishmanial activity against Leishmania donovani MHOM/IN/80/Dd8 promastigotes harboring luciferase reporter gene after 48 hrs by Steady-Glo luminescence assay relative to control; assay type: functional; outline: as §4
[14] = tested on: Leishmania donovani; assay: Antileishmanial activity against Leishmania donovani MHOM/IN/80/Dd8 amastigotes harboring luciferase reporter gene infected in mouse J774 cells at 50 uM after 48 hrs by Giemsa staining-based microscopic assay relative to control; assay type: functional; conditions: MHOM/IN/80/Dd8, J774, 48 h; outline: as §2
[15] = Cytotoxicity against mouse J774 cells assessed as cell viability up to 50 uM measured after 48 hrs by MTT assay relative to control; assay type: cell-based; conditions: read-out: Activity
Outline: (§5)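 Vero cells and J774 macrophages were exposed to 12.5−400 μM compound for 48 h. Viability was read by MTT. CC50 was derived from the curve. Mean ± SD, n = 3 experiments in replicate.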

[16] = Cytotoxicity against African green monkey Vero cells assessed as cell viability up to 100 uM measured after 48 hrs by MTT assay relative to control; assay type: cell-based; conditions: chlorocebus sabaeus, read-out: Activity; outline: as §5
[17] = Stability of the compound in simulated intestinal fluid assessed as parent compound remaining measured after 2 hrs by UPLC analysis; assay type: ADME; conditions: read-out: Stability
Outline: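 Compound incubated 2 h in simulated gastric fluid (pH 1.2) […] or in simulated intestinal fluid (pH 6.5) […]; the percentage of intact compound remaining was reported.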

[18] = Stability in rat plasma assessed as parent compound remaining at 10 ug/ml measured after 2 hrs by UPLC analysis; assay type: ADME, cell-free; conditions: read-out: Stability
[19] = Intrinsic clearance in rat liver microsomes at 10 ug/ml preincubated for 5 mins followed by NADPH addition measured after 60 mins by UPLC analysis; assay type: ADME, Microsome; conditions: read-out: CLH
Outline: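 Compound was incubated with rat liver microsomes, sampling % remaining up to 60 min. In vitro half-life and related parameters came from a plot of ln(% remaining) versus incubation time.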

[20] = tested on: Leishmania donovani; assay: Antileishmanial activity against Leishmania donovani MHOM/IN/80/Dd8 promastigotes infected in BALB/c mouse assessed as reduction in parasite load in liver at 50 mg/kg, ip administered once daily for 5 days measured 7 days post dose by giemsa staining-based assay relative to control; assay type: functional; design: scale not given: the % may be the effect or the level left; outline: as §1
[21] = tested on: Leishmania donovani; assay: Antileishmanial activity against Leishmania donovani MHOM/IN/80/Dd8 promastigotes infected in BALB/c mouse assessed as reduction in parasite load in spleen at 200 mg/kg, ip administered once daily for 5 days measured 7 days post dose by giemsa staining-based assay relative to control; assay type: functional; design: scale not given: the % may be the effect or the level left; outline: as §1
[22] = Toxicity in BALB/c mouse infected with Leishmania donovani MHOM/IN/80/Dd8 promastigotes assessed as death at 12.5 to 200 mg/kg, ip administered once daily for 5 days measured up to 7 days post dose; assay type: organism-based; conditions: in vivo
Outline: (§6)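 BALB/c mice (20 ± 2 g) were infected by tail-vein injection of 2 × 10^7 stationary-phase promastigotes. At day 15 they received ip doses in 8% DMSO/PBS for 5 consecutive days and were killed at day 7 post-treatment. Survival, general health and body weight were monitored; 5 mice per group.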

[23] = Toxicity in BALB/c mouse infected with Leishmania donovani MHOM/IN/80/Dd8 promastigotes assessed as effect on health at 12.5 to 200 mg/kg, ip administered once daily for 5 days measured up to 7 days post dose; assay type: organism-based; conditions: in vivo; outline: as §6

Compound: Cc1cc(-c2cccc(OCCn3c([N+](=O)[O-])cnc3C)c2)nc2ccccc12
- Activity [1]: Dose-dependent effect
- inhibition [2]: Active
- inhibition [3]: Active
- inhibition [4]: Active
- inhibition at 50 µM [5]: 94.7%
- inhibition at 25 µM [6]: 77.8%
- inhibition at 50 µM [7]: 93.2 to 96%
- inhibition at 25 µM [8]: 75.2%
- inhibition [9]: Dose-dependent effect
- IC50 [9]: 9.81 µM
- inhibition [10]: Dose-dependent effect
- IC50 [10]: 9.09 µM
- inhibition [11]: Tde
- Imax [12]: >93%
- Imax [13]: >93%
- inhibition at 50 µM [14]: > 93%
- viability at 48 h [15]: > 92%
- viability at 48 h [16]: > 86%
- remaining at 2 h [17]: 11.4%
- remaining at 2 h, 10 ug/ml [18]: 68.2%
- microsomal CLint at 10 ug/ml [19]: 10.7 µL/min/mg
- Activity [20]: >50%
- Activity [21]: 54.14%
- Activity [22]: Non-Toxic
- Activity [23]: Non-Toxic

Compound: Cc1cc(-c2ccc(OCCn3c([N+](=O)[O-])cnc3C)cc2)nc2ccccc12
- Activity [1]: Dose-dependent effect
- inhibition [2]: Active
- inhibition [3]: Active
- inhibition [4]: Active
- inhibition at 50 µM [5]: 94.4%
- inhibition at 25 µM [6]: 85.8%
- inhibition at 50 µM [7]: 93.8 to 96%
- inhibition at 25 µM [8]: 83.2%
- inhibition [9]: Dose-dependent effect
- IC50 [9]: 3.75 µM
- inhibition [10]: Dose-dependent effect
- IC50 [10]: 4.06 µM
- inhibition [11]: Tde
- Imax [12]: >93%
- Imax [13]: >93%
- inhibition at 50 µM [14]: > 93%
- viability at 48 h [15]: > 92%
- viability at 48 h [16]: > 86%
- remaining at 2 h [17]: 43.6%
- remaining at 2 h, 10 ug/ml [18]: 88.5%
- microsomal CLint at 10 ug/ml [19]: 9.3 µL/min/mg
- Activity [20]: >82.3%
- Activity [21]: 82.2%
- Activity [22]: Non-Toxic
- Activity [23]: Non-Toxic
